Results taken from ChEMBL document CHEMBL4819027, “Design, synthesis and biological evaluation of novel 2-(4-(1H-indazol-6-yl)-1H-pyrazol-1-yl)acetamide derivatives as potent VEGFR-2 inhibitors” (Eur J Med Chem, 2021).
The source made the active and inactive calls. The calls are words filed in the database; no cut-off is given here.

How the values were obtained:
HT-29 = experiment: Antiproliferative activity against human HT-29 cells assessed as cell growth inhibition after 72 hrs by MTT assay; format: functional, cell-based; details: HT-29, 72 h
Summary of the method: (§1)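 Log-phase cells were seeded at 5 × 10³ per well and attached 24 h. HT-29 and GES-1 were grown in DMEM-based medium, A549/HepG2/HGC-27 in RPMI-1640, HUVEC in ECM with ECGS; all media had 10% FBS. Cells were exposed to graded compound concentrations for 72 h at 37 °C. MTT (5 mg/mL stock) was added for 4 h, formazan dissolved in DMSO, and A490 read. IC50 was obtained by nonlinear sigmoidal regression; mean ± S.E. of three experiments.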

HepG2 = experiment: Antiproliferative activity against human HepG2 cells assessed as cell growth inhibition after 72 hrs by MTT assay; format: functional, cell-based; details: HepG2, 72 h; summary of the method: as §1
GES1 = experiment: Cytotoxicity against human GES-1 cells assessed as inhibition of cell growth incubated for 72 hrs by MTT assay; format: cell-based; details: GES1, 72 h; summary of the method: as §1
HGC-27 [1] = experiment: Antimigratory activity against human HGC-27 cells assessed as relative closure of scratches at 0.5 uM measured after 6 hrs by scratch wound healing assay relative to control; format: functional
Summary of the method: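 HGC-27 monolayers at 80–90% confluence were serum-starved 12 h, then scratched to give 1 mm lanes. After a PBS wash, cells received complete medium with or without compound (0.1, 0.5, 1 μM). Wounds were imaged at 0, 6 and 24 h. Relative scratch closure was quantified against untreated control; mean ± SD of three experiments.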

HGC-27 [2] = experiment: Antimigratory activity against human HGC-27 cells assessed as number of migration cells at 0.5 uM measured after 24 hrs by transwell migration assay (reference value: 320); format: functional
HGC-27 [3] = experiment: Up regulation of E-cadherin expression in human HGC-27 cells at 1 uM measured after 24 hrs by immunoblot analysis; format: functional, cell-based
Summary of the method: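 HGC-27 seeded 1.0×10^6 cells/dish in RPMI-1640/10% FBS; 24 h with compound (0.1, 0.5, 1 µM), 0.1% DMSO vehicle or sorafenib. RIPA lysates with PMSF/phosphatase inhibitor, BCA-normalized, 8–12% SDS-PAGE, nitrocellulose, milk block, primary antibodies overnight 4 °C, HRP secondaries, ECL; E-cadherin band densitometry; mean ± SD, three independent experiments.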

HGC-27 [4] = experiment: Induction of apoptosis in human HGC-27 cells assessed as total apoptotic cells level at 0.5 uM incubated for 24 hrs by propidium iode and annexin V-FITC staining based flow cytometry; format: functional
Summary of the method: (§2)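 HGC-27 cells (1.0 × 10⁶ per 60 mm dish) were treated 24 h with 0.1% DMSO or compound (0.1, 0.5, 1 μM). Cells were stained with Annexin V-FITC in HEPES/NaCl/CaCl₂ binding buffer (pH 7.4) for 15 min at room temperature, then with PI for 10 min. About 10 000 events were acquired by flow cytometry to give viable, early apoptotic, late apoptotic and necrotic fractions.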

HGC-27 [5] = experiment: Induction of apoptosis in human HGC-27 cells assessed as viable cells level at 0.1 uM incubated for 24 hrs by propidium iode and annexin V-FITC staining based flow cytometry (reference value: 96.0%); format: functional; summary of the method: as §2
HGC-27 [6] = experiment: Induction of apoptosis in human HGC-27 cells assessed as early apoptotic cells level at 0.1 uM incubated for 24 hrs by propidium iode and annexin V-FITC staining based flow cytometry (reference value: 1.48%); format: functional; summary of the method: as §2
HGC-27 [7] = experiment: Induction of apoptosis in human HGC-27 cells assessed as late apoptotic cells level at 1 uM incubated for 24 hrs by propidium iode and annexin V-FITC staining based flow cytometry (reference value: 0.86); format: functional; summary of the method: as §2
HGC-27 [8] = experiment: Induction of apoptosis in human HGC-27 cells assessed as late apoptotic cells level at 0.5 uM incubated for 24 hrs by propidium iode and annexin V-FITC staining based flow cytometry (reference value: 0.86%); format: functional; summary of the method: as §2
HGC-27 [9] = experiment: Induction of intracellular ROS generation in human HGC-27cells assessed as increase in fluorescence intensity at 0.5 uM incubated for 24 hrs by DCFH-DA staining-based flow cytometric analysis (reference value: 712); format: functional
HGC-27 [10] = experiment: Induction of apoptosis in human HGC-27 cells assessed as up regulation of Bax protein expression at measured after 24 hrs by Western blot analysis; format: functional, cell-based; details: dose 0.1-1 µM
Summary of the method: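 HGC-27 cells (1.0 × 10⁶ per 60 mm dish) were treated 24 h with 0.1% DMSO or compound (0.1, 0.5, 1 μM). Cells were lysed in RIPA with PMSF and phosphatase inhibitor, and protein measured by BCA. Lysates were run on 8–12% SDS-PAGE, transferred to nitrocellulose and probed with primary antibodies overnight at 4 °C, then HRP secondary. Bands were detected by ECL and densitometry; at least triplicate.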

HUVEC = experiment: Antiangiogenic activity against HUVEC cells assessed as reduction in VEGF-induced tube surface area at 1 to 10 uM incubated for 12 hrs by matrigel-based assay; format: functional, cell-based; details: Homo sapiens, dose 1-10 µM
Summary of the method: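 HUVECs at 4 × 10⁵ cells/mL seeded on Matrigel that had been polymerized 1 h at 37 °C. Cells were stimulated with 20 ng/mL VEGF and treated with compound (1, 2.5, 5 and 10 μM) or 0.1% DMSO vehicle for 12 h at 37 °C. Tubes were imaged by inverted microscopy. Tube length, surface area and branch points were quantified as pixel area.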

[11] = target: T1, Vascular endothelial growth factor receptor 2 (Homo sapiens, UniProt P35968); experiment: Inhibition of VEGFR2 in human HGC-27 cells assessed as downregulation of mTOR phosphorylation at Ser2448 at 0.1 to 1 uM after 24 hrs by Westernblot analysis; format: cell-based; details: dose 0.1-1 µM
T1 sequence (P35968 whole entry): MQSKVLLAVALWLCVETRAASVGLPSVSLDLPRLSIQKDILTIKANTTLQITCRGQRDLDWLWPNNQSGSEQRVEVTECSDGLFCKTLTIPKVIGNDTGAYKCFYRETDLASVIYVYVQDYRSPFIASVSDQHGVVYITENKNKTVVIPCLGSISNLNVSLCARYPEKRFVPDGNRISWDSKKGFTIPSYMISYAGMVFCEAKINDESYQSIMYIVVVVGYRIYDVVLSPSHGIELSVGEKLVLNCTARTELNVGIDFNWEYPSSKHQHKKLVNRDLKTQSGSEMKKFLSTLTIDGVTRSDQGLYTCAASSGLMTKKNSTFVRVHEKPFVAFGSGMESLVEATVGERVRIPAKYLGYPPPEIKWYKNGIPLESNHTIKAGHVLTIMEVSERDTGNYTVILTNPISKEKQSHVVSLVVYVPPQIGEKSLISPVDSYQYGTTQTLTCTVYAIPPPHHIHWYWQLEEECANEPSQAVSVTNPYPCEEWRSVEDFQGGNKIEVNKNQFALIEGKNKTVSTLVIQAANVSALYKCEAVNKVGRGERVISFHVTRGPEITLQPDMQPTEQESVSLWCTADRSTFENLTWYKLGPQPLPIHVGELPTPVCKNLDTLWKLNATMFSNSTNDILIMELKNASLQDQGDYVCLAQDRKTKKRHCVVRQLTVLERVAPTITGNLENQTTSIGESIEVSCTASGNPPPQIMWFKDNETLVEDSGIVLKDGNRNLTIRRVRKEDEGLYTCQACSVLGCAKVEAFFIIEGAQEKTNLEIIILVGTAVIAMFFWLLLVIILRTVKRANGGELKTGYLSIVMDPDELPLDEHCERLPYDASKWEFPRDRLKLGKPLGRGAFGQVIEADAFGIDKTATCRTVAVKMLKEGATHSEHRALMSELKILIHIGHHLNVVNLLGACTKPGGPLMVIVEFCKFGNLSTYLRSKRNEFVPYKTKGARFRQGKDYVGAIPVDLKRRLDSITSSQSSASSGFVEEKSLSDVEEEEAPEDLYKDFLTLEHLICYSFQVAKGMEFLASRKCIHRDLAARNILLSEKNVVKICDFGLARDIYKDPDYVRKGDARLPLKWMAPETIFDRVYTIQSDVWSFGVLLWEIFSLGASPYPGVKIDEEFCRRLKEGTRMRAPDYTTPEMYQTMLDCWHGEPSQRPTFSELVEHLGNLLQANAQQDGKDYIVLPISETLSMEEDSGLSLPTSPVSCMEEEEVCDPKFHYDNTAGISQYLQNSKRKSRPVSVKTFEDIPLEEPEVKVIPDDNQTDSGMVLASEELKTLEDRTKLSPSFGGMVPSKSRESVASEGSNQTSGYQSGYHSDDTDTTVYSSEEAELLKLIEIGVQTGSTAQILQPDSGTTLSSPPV
Summary of the method: (§3)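 HGC-27 cells (1.0 × 10⁶ per 60 mm dish) were treated 24 h with 0.1% DMSO or compound (0.1, 0.5, 1 μM). RIPA lysates with phosphatase inhibitor were quantified by BCA and resolved on 8–12% SDS-PAGE onto nitrocellulose. Blots were probed for p-VEGFR-2 (Tyr1175), p-PI3K (Tyr607), p-AKT (Thr308) and p-mTOR (Ser2448), with ECL detection and densitometry; mean ± SEM.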

[12] = target: T1, Vascular endothelial growth factor receptor 2; experiment: Inhibition of VEGFR2 in human HGC-27 cells assessed as downregulation of VEGFR2 phosphorylation at Tyr1175 at 0.1 to 1 uM after 24 hrs by Westernblot analysis; format: cell-based; details: dose 0.1-1 µM; summary of the method: as §3
HGC-27 [13] = experiment: Induction of apoptosis in human HGC-27 cells assessed as downregulation of Bcl-xl protein expression at incubated for 24 hrs by western blot analysis; details: dose 0.1-1 µM

**Q.** With `CC(=O)Nc1n[nH]c2cc(-c3cnn(CC(=O)Nc4ccc(C)c(C(F)(F)F)c4)c3)ccc12` as the compound, how does the IC50 (HT-29) read?
**A.** 2.97 µM

**Q.** And the IC50 (HepG2)?
**A.** 15 µM

**Q.** What about the IC50 (GES1) of the same compound?
**A.** 187 µM

**Q.** What about the inhibition at 0.5 µM (HGC-27 [1]) of the same compound?
**A.** 9.5%

**Q.** What about the Activity (HGC-27 [2]) of the same compound?
**A.** 87

**Q.** What about the Activity (HGC-27 [3]) of the same compound?
**A.** Dose-Dependent Effect

**Q.** And the Activity (HGC-27 [4])?
**A.** 19.55%

**Q.** What about the Activity (HGC-27 [5]) of the same compound?
**A.** 90.5%

**Q.** What about the Activity (HGC-27 [6]) of the same compound?
**A.** 4.75%

**Q.** What about the Activity (HGC-27 [7]) of the same compound?
**A.** 17%

**Q.** What about the Activity (HGC-27 [8]) of the same compound?
**A.** 11.2%

**Q.** And the Flu intensity (HGC-27 [9])?
**A.** 945

**Q.** And the Activity (HGC-27 [10])?
**A.** Dose-Dependent Effect

**Q.** And the Activity (HUVEC)?
**A.** Active

**Q.** And the inhibition [11]?
**A.** Active

**Q.** What about the inhibition [12] of the same compound?
**A.** Active

**Q.** And the Activity (HGC-27 [13])?
**A.** Dose-Dependent Effect
